# Experimental data from publication PMC9303875 (Clinical Pharmacology in Drug Development, 2022).
# Read-outs that look alike come from different tables or passages of the source. Marks after values point to notes of the source that are not given here.
# Experiments:
# [1] = assay type: in vivo, human; conditions: for time to steady-state PK based on Ctrough: continuous once-daily dosing combined with chemotherapy
# Summary of the method: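 Samples were taken predose and 0.5–8 h (24 h per footnote) post-dose with once-daily dosing. AUC0-24, Cmax, tmax and Ctrough were derived using actual times, and predose BLQ values were set to 0. Accumulation ratio was C1D14/C1D1 or C1D21/C1D8 of induction. Steady state was judged from Ctrough across cycles, and consolidation data pooled both regimens (ME or ARA-C).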
# plasma 2-HG = test: Plasma 2-HG pharmacodynamics in patients with newly diagnosed mIDH1/2 AML; assay type: in vivo, human; conditions: for reduction of mean trough plasma 2-HG concentrations (up to): after multiple doses, combined with chemotherapy; for mean reduction in plasma 2-HG concentration: enasidenib started C1D1, by induction C1D14
# Summary of the method: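 Plasma was sampled within 30 min predose and at 0.5, 2, 4, 6, 8 (and 24, per footnote) h on induction C1D1/C1D14 and consolidation C1D1; the delayed-start cohort was sampled on C1D8/C1D21. 2-HG was measured by surrogate-analyte (¹³C₅ 2-HG) LC-MS/MS, LLOQ 30 ng/mL, with BLQ set to LLOQ. AUEC0-8, AUEC0-24, BAUEC0-24 and Rtrough used actual times. C1D14 reductions were grouped by best overall response: CR; IR (CRi, CRp, MLFS, PR); NR (SD, PD).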
# 2-HG [2] = conditions: cited from earlier work; for plasma 2-HG reduction from baseline, maximum / plasma 2-HG reduction from baseline, median: enasidenib 100 mg once daily
# [3] = cited from earlier work
# IDH2-R172 = conditions: preclinical and in vitro data; cited from earlier work
# [4] = tested on: advanced mIDH2 hematologic malignancies; conditions: cited from earlier work
# bone marrow 2-HG = test: Bone marrow 2-HG pharmacodynamics in patients with newly diagnosed mIDH1/2 AML; assay type: in vivo, human; conditions: after multiple doses; combined with chemotherapy
# Summary of the method: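 Bone marrow aspirates from patients on oral ivosidenib or enasidenib once daily plus chemotherapy. 2-HG was quantified by LC-MS/MS using a qualified surrogate analyte method, with ¹³C₅ 2-HG as the surrogate for calibrators and QCs. LLOQ was 10 ng/mL, and BLQ values were set to LLOQ. Percentage reduction from baseline was computed using actual times relative to dosing.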
# mIDH1 R/R AML = conditions: patients with mIDH1 R/R AML; ivosidenib 500 mg once daily; cited from earlier work
# CYP3A4 = conditions: healthy participants; cited from earlier work
# [5] = cited from earlier work; remark: listed apart in the source
# 2-HG [6] = conditions: ivosidenib 500 mg once daily single agent, cited from earlier work
# [7] = enasidenib 100 mg QD + chemotherapy, Consolidation C1D1
# [8] = enasidenib 100 mg QD starting day 1 + chemotherapy, Induction C1D1
# [9] = enasidenib 100 mg QD starting day 1 + chemotherapy, Induction C1D14
# [10] = enasidenib 100 mg QD starting day 8 + chemotherapy, Induction C1D8
# [11] = enasidenib 100 mg QD starting day 8 + chemotherapy, Induction C1D21
# [12] = ivosidenib 500 mg QD + chemotherapy, Consolidation C1D1
# [13] = ivosidenib 500 mg QD + chemotherapy, Induction C1D14 / induction C1D1
# [14] = ivosidenib 500 mg QD + chemotherapy, Induction C1D1
# [15] = ivosidenib 500 mg QD + chemotherapy, Induction C1D14
smiles,measurement,setting,value
"CC(C)(O)CNc1nc(Nc2ccnc(C(F)(F)F)c2)nc(-c2cccc(C(F)(F)F)n2)n1 [Enasidenib, enasidenib]",time to steady-state PK based on Ctrough,[1],≤ 14 days
same,"Racc AUC0-24 (accumulation ratio based on AUC0-24), mean (SD)",[1]; [7],7.93 (4.29); 18
same,"Racc Cmax (accumulation ratio based on Cmax), mean (SD)",[1]; [7],7.15 (4.59); 24
same,reduction of mean trough plasma 2-HG concentrations (up to),plasma 2-HG,≤ 99%
same,"%BAUEC0-24 (percentage reduction of plasma 2-HG based on AUEC0-24), mean (RSD%)",plasma 2-HG; [7],80.6 (25.1); 21%
same,"%Rtrough (percentage reduction of plasma 2-HG at the end of a dosing interval), mean (RSD%)",plasma 2-HG; [7],77.1 (37.8); 21%
same,"Plasma 2-HG AUEC0-24, mean (RSD%)",plasma 2-HG; [7],1800 (116.1); 21 ng • h/mL
same,"%BAUEC0-24 (percentage reduction of plasma 2-HG based on AUEC0-24), mean (RSD%)",plasma 2-HG; [8],18.7 (108.0); 57%
same,"%Rtrough (percentage reduction of plasma 2-HG at the end of a dosing interval), mean (RSD%)",plasma 2-HG; [8],37.8 (68.2); 57%
same,"%BAUEC0-24 (percentage reduction of plasma 2-HG based on AUEC0-24), mean (RSD%)",plasma 2-HG; [9],85.0 (24.7); 45%
same,"%Rtrough (percentage reduction of plasma 2-HG at the end of a dosing interval), mean (RSD%)",plasma 2-HG; [9],84.7 (24.6); 45%
same,"Plasma 2-HG AUEC0-24, mean (RSD%)",plasma 2-HG; [9],2030 (134.4); 45 ng • h/mL
same,"%BAUEC0-24 (percentage reduction of plasma 2-HG based on AUEC0-24), mean (RSD%)",plasma 2-HG; [10],73.9 (28.1); 16%
same,"%Rtrough (percentage reduction of plasma 2-HG at the end of a dosing interval), mean (RSD%)",plasma 2-HG; [10],82.8 (18.0); 16%
same,"Plasma 2-HG AUEC0-24, mean (RSD%)",plasma 2-HG; [10],3960 (72.5); 16 ng • h/mL
same,"%BAUEC0-24 (percentage reduction of plasma 2-HG based on AUEC0-24), mean (RSD%)",plasma 2-HG; [11],83.1 (34.6); 15%
same,"%Rtrough (percentage reduction of plasma 2-HG at the end of a dosing interval), mean (RSD%)",plasma 2-HG; [11],82.3 (40.5); 15%
same,"Plasma 2-HG AUEC0-24, mean (RSD%)",plasma 2-HG; [11],1670 (130.2); 15 ng • h/mL
same,mean reduction in plasma 2-HG concentration,plasma 2-HG; patients with IDH2-R140 mutations (n = 41),89.3%
same,mean reduction in plasma 2-HG concentration,plasma 2-HG; patients with IDH2-R172 mutations (n = 14),76.9%
same,arithmetic mean percentage reduction of plasma 2-HG based on BAUEC0-8,"plasma 2-HG; enasidenib starting on induction C1D1, following the first enasidenib dose",7.1%
same,reduction in plasma 2-HG AUEC0-8,"plasma 2-HG; enasidenib starting on induction C1D8, at C1D8",71.6%
same,median 2-HG reduction,"plasma 2-HG; in this study, enasidenib combined with chemotherapy",> 75%
same,"plasma 2-HG reduction from baseline, maximum",2-HG [2]; IDH2-R140Q mutations,99%
same,"plasma 2-HG reduction from baseline, median",2-HG [2]; IDH2-R140Q mutations,93%
same,"plasma 2-HG reduction from baseline, maximum",2-HG [2]; IDH2-R172K mutations,94%
same,"plasma 2-HG reduction from baseline, median",2-HG [2]; IDH2-R172K mutations,28%
same,median reduction in 2-HG concentrations from baseline,2-HG [2]; enasidenib dose of 100 mg,90.4%
same,median reduction in 2-HG concentrations from baseline,2-HG [2]; enasidenib doses of <100 mg,92.4%
same,median reduction in 2-HG concentrations from baseline,2-HG [2]; enasidenib doses of >100 mg,93.1%
same,terminal half-life,[3]; enasidenib single agent,≈ 137 hours
same,time to steady state,[3]; enasidenib single agent,≤ 29 days
same,accumulation,"[3]; once-daily administration, ref data on file",≈ 10 fold
same,potency against IDH2-R172 compared with IDH2-R140,IDH2-R172,less potent
same,ORR,[4]; all patients receiving enasidenib 100 mg once daily,38.5%
same,ORR,"[4]; enasidenib 100 mg once daily, patients with IDH2-R140 mutations",35.4%
same,ORR,"[4]; enasidenib 100 mg once daily, patients with IDH2-R172 mutations",53.3%
same,reduction of mean trough bone marrow 2-HG concentrations (up to),bone marrow 2-HG,up to 99%
"N#Cc1ccnc(N2C(=O)CC[C@H]2C(=O)N(c2cncc(F)c2)[C@H](C(=O)NC2CC(F)(F)C2)c2ccccc2Cl)c1 [Ivosidenib, ivosidenib]",overall response rate (ORR),mIDH1 R/R AML,41.6%
same,time to steady-state PK based on Ctrough,[1],≤ 14 days
same,"Racc AUC0-24 (accumulation ratio based on AUC0-24), mean (SD)",[1]; [12],1.38 (0.83); 24
same,"Racc Cmax (accumulation ratio based on Cmax), mean (SD)",[1]; [12],1.21 (0.69); 30
same,"Racc AUC0-24 (accumulation ratio based on AUC0-24), mean (SD)",[1]; [13],2.35 (1.2); 38
same,"Racc Cmax (accumulation ratio based on Cmax), mean (SD)",[1]; [13],1.69 (0.71); 49
same,reduction of mean trough plasma 2-HG concentrations (up to),plasma 2-HG,≤ 99%
same,"%BAUEC0-24 (percentage reduction of plasma 2-HG based on AUEC0-24), mean (RSD%)",plasma 2-HG; [12],91.0 (16.9); 28%
same,"%Rtrough (percentage reduction of plasma 2-HG at the end of a dosing interval), mean (RSD%)",plasma 2-HG; [12],90.7 (17.2); 28%
same,"Plasma 2-HG AUEC0-24, mean (RSD%)",plasma 2-HG; [12],1090 (39.8); 29 ng • h/mL
same,"%BAUEC0-24 (percentage reduction of plasma 2-HG based on AUEC0-24), mean (RSD%)",plasma 2-HG; [14],53.0 (30.5); 48^b %
same,"%Rtrough (percentage reduction of plasma 2-HG at the end of a dosing interval), mean (RSD%)",plasma 2-HG; [14],80.8 (28.1); 48^b %
same,"%BAUEC0-24 (percentage reduction of plasma 2-HG based on AUEC0-24), mean (RSD%)",plasma 2-HG; [15],90.0 (23.8); 46%
same,"%Rtrough (percentage reduction of plasma 2-HG at the end of a dosing interval), mean (RSD%)",plasma 2-HG; [15],89.8 (23.9); 46%
same,"Plasma 2-HG AUEC0-24, mean (RSD%)",plasma 2-HG; [15],1120 (51.8); 47 ng • h/mL
same,AUC parameters when coadministered with itraconazole,CYP3A4,increased
same,Cmax when coadministered with itraconazole,CYP3A4,unaffected
same,half-life,"[5]; ivosidenib 500 mg once daily single agent, after a single dose",93 h
same,accumulation ratio,"[5]; ivosidenib 500 mg once daily single agent, after multiple doses",≈ 2 fold
same,time to steady state based on observed Ctrough,[5]; ivosidenib 500 mg once daily single agent,≤ 14 days
same,ivosidenib clearance with concomitant moderate or strong CYP3A4 inhibitors,"[5]; patients, phase 1 single-agent study",decreased
same,patients achieving a ≥90% reduction in plasma 2-HG concentrations,2-HG [6]; after multiple doses,71%
same,reduction in bone marrow 2-HG concentrations,2-HG [6],> 90%
same,reduction of mean trough bone marrow 2-HG concentrations (up to),bone marrow 2-HG,up to 99%
